In test [1] the test system is P388. In words: In vitro cytotoxicity against murine P388 doxorubicin resistant leukemia cell line. The format is functional, cell-based. The settings on record: Mus musculus. Put shortly:
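P388/Dox cells grown in RPMI 1640 with 10% foetal calf serum, 2-mercaptoethanol, L-glutamine and antibiotics, with doxorubicin 1 μg/mL kept in the medium. Seeded at 1×10^5 cells/mL and exposed 96 h to a range of taxoid concentrations, quadruplicate points. Neutral red 0.02% added for 16 h, cells lysed in 1% SDS, OD read at 540 and 346 nm. IC50 = 50% growth inhibition, from three separate experiments.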

Test [2] concerns P388. In words: In vitro cytotoxicity against murine P388 leukemia cell line. Type of test: functional, cell-based. The following applies: Mus musculus. Put shortly:
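P388 cells kept in RPMI 1640 with 10% foetal calf serum, 10 μM 2-mercaptoethanol, 2 mM L-glutamine and penicillin/streptomycin. Seeded at 1×10^5 cells/mL and grown 96 h with various taxoid concentrations, each in quadruplicate. Viability read by 16 h neutral red (0.02%) uptake, SDS lysis and OD at 540 and 346 nm. IC50 for 50% growth inhibition taken from three separate experiments.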

Test [3] is described as follows: Ratio of inhibition of the rate of microtubule disassembly by the compound to that of paclitaxel. The format is functional. Put shortly: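 Porcine brain tubulin, MAP-depleted on phosphocellulose, used at 9 μM in MES pH 6.8 buffer with glycerol, 6 mM MgCl2 and 1 mM GTP. Taxoid in ethanol (0.1–5 μM) was added, tubulin polymerized 30 min at 37 °C, then cooled to 6 °C. Depolymerization rate was taken from the turbidity (350 nm) decline slope. The IC50 for 50% rate decrease was divided by the paclitaxel IC50.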

Five compounds from ChEMBL document CHEMBL1127831, “Synthesis and structure-activity relationships of new antitumor taxoids. Effects of cyclohexyl substitution at the C-3' and/or C-2 of taxotere (docetaxel)” (J Med Chem, 1994) can be followed below.

Structures are written as SMILES. ≈ marks a conversion by molar mass, not a printed value.

In general, IC50 refers to the point on the concentration scale where inhibition reaches its midpoint. A low value points to inhibition by little substance. For `CC(=O)O[C@@]12CO[C@@H]1C[C@H](O)[C@@]1(C)C(=O)[C@H](O)C3=C(C)[C@@H](OC(=O)[C@H](O)C(NC(=O)OC(C)(C)C)c4ccccc4)C[C@@](O)([C@@H](OC(=O)C4CCCCC4)C12)C3(C)C` (stereo not given in full), the results for the IC50 in the test with P388 [1] and in the test on P388 [2] were 6.3 µg/mL (≈ 7.74 µM) and 0.09 µg/mL (≈ 0.111 µM), respectively. Moreover, the IC50 ratio in test [3] is 0.85.

As for `CC(=O)O[C@@]12CO[C@@H]1C[C@H](O)[C@@]1(C)C(=O)[C@H](O)C3=C(C)[C@@H](OC(=O)[C@H](O)[C@@H](NC(=O)OC(C)(C)C)c4ccccc4)C[C@@](O)([C@@H](OC(=O)c4ccccc4)[C@H]21)C3(C)C.O.O.O` [DOCETAXEL], the results for the IC50 in the test on P388 [1] and in the test with P388 [2] were 1.5 µg/mL and 0.008 µg/mL, respectively. Further, the IC50 ratio in test [3] was determined as 0.7.

On to `CC(=O)O[C@@]12CO[C@@H]1C[C@H](O)[C@@]1(C)C(=O)[C@H](O)C3=C(C)[C@@H](OC(=O)[C@H](O)C(NC(=O)OC(C)(C)C)C4CCCCC4)C[C@@](O)([C@@H](OC(=O)C4CCCCC4)C12)C3(C)C` (stereo not given in full), for which the IC50 with P388 [1] came to 3.6 µg/mL (≈ 4.39 µM); in the test with P388 [2], 0.076 µg/mL (≈ 0.0927 µM). For the same compound, in test [3], the IC50 ratio turned out to be 2.

Regarding `CC(=O)O[C@H]1C(=O)[C@@]2(C)C([C@H](OC(=O)C3CCCCC3)[C@]3(O)C[C@H](OC(=O)[C@H](O)C(NC(=O)c4ccccc4)c4ccccc4)C(C)=C1C3(C)C)[C@]1(OC(C)=O)CO[C@@H]1C[C@@H]2O` (stereo not given in full), the IC50 came out at 7.5 µg/mL (≈ 8.72 µM) in the test on P388 [1] and 0.45 µg/mL (≈ 0.523 µM) with P388 [2]. Besides, the IC50 ratio in test [3] stood at 1.7.

`CC(=O)O[C@@]12CO[C@@H]1C[C@H](O)[C@@]1(C)C(=O)[C@H](O)C3=C(C)[C@@H](OC(=O)[C@H](O)C(NC(=O)OC(C)(C)C)C4CCCCC4)C[C@@](O)([C@@H](OC(=O)c4ccccc4)C12)C3(C)C` (stereo not given in full): the IC50 with P388 [1] stood at 3.1 µg/mL (≈ 3.81 µM); in the test with P388 [2], 0.063 µg/mL (≈ 0.0774 µM). In addition, the IC50 ratio in test [3] came to 0.72.
